Assay results as given in ChEMBL document CHEMBL2375244 (J Med Chem, 2013).
Calls of active or inactive are those of the source. The calls are words filed in the database; no cut-off is given here.

Assays:
CDK2/Cyclin A2 [1] = molecular target: T1, CDK2/Cyclin A2 (Homo sapiens, UniProt P24941); test: Inhibition of human CDK2/Cyclin A2 using PKTPKKAKKL as substrate by P33-radiolabeled assay; format: protein-complex assay
Outline: (§1)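 Radiometric (P33) kinase assay run by a contract lab on CDK–cyclin complexes. Inhibitor tested in duplicate at 0.05 nM to 1000 nM with ATP at 10 μM. […] For the in-house assays, IC50 was obtained by Hill-equation fitting.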

[2] = molecular target: Cyclin-dependent kinase 2 (Homo sapiens) (UniProt P24941); test: Inhibition of CDK2-mediated Rb phosphorylation at Ser 807/811 in human NCI-H929 cells at […] after 24 hrs by immunoblotting analysis; format: cell-based
A673 = test: Induction of apoptosis in human A673 cells assessed as caspase-3 activation after 24 hrs by luminescence assay; format: functional, cell-based; conditions: A673, 24 h
Outline: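 Caspase-3/7 activation measured with a Caspase-Glo 3/7 luminescent assay. Cells were plated as for the high-throughput viability assay and exposed for 24 h to serial dilutions. EC50 was obtained from the dose-response.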

BT-549 = test: Cytotoxicity against human BT549 cells after 72 hrs by resazurin/resorufin-based fluorescence assay; format: functional, cell-based; conditions: BT-549, 72 h
Outline: (§2)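 CellTiter-Blue viability: 1200 cells per well seeded, incubated overnight at 37 °C, 5% CO₂; drugs serially diluted 2:3 in medium, four replicate wells per concentration plus four diluent-only control wells; 72 h exposure; resazurin reduction to resorufin read by fluorescence (579 nm ex/584 nm em). IC50 is the average of three data sets, each using nine concentrations between 0.004 μM and 12.5 μM.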

[3] = Cytotoxicity against human RPMI18226 cells after 72 hrs by resazurin/resorufin-based fluorescence assay; format: functional, cell-based; conditions: RPMI18226, 72 h
SK-BR-3 = test: Cytotoxicity against human SK-BR-3 cells after 72 hrs by resazurin/resorufin-based fluorescence assay; format: functional, cell-based; conditions: SK-BR-3, 72 h; outline: as §2
[4] = Cytotoxicity against mouse GC-1 cells after 72 hrs by MTT assay; format: functional, cell-based; conditions: GC-1, 72 h
Outline: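 Cells kept in RPMI or DMEM with 10% FBS at 37 °C, 5% CO₂ and allowed to attach overnight; 72 h with increasing inhibitor concentrations; then 1 mg/mL MTT for 3 h, DMSO solubilisation, OD read at 540 nm. Testis lines had culture conditions adapted to them. Dose-response in triplicate, 9 concentrations between 0.02 and 100 μM, averaged.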

[5] = molecular target: CDK2/Cyclin A1 (Homo sapiens) (UniProt P24941+P78396); test: Inhibition of human CDK2/Cyclin A1 at 0.1 uM incubated for 15 mins prior to substrate addition measured after 90 mins by P33-radiolabeled assay relative to control; format: protein-complex assay
[6] = molecular target: CDK2/Cyclin A2 (Homo sapiens) (UniProt P24941+P20248); test: Inhibition of human CDK2/Cyclin A at 0.1 uM incubated for 15 mins prior to substrate addition measured after 90 mins by P33-radiolabeled assay relative to control; format: protein-complex assay
[7] = molecular target: T2, Cyclin-dependent kinase 5/CDK5 activator 1 (Homo sapiens) (UniProt Q00535+Q15078); test: Inhibition of human CDK5/P25 at 0.1 uM incubated for 15 mins prior to substrate addition measured after 90 mins by P33-radiolabeled assay relative to control; format: protein-complex assay
[8] = molecular target: T2, Cyclin-dependent kinase 5/CDK5 activator 1 (Homo sapiens); test: Inhibition of human CDK5/P35 at 0.1 uM incubated for 15 mins prior to substrate addition measured after 90 mins by P33-radiolabeled assay relative to control; format: protein-complex assay
[9] = molecular target: CDK4/Cyclin D3 (Homo sapiens) (UniProt P11802+P30281); test: Inhibition of human CDK4/Cyclin D3 at 0.1 uM incubated for 15 mins prior to substrate addition measured after 90 mins by P33-radiolabeled assay relative to control; format: protein-complex assay
[10] = molecular target: CDK1/Cyclin E (Homo sapiens) (UniProt P06493+P24864); test: Inhibition of human CDK1/Cyclin E at 0.1 uM incubated for 15 mins prior to substrate addition measured after 90 mins by P33-radiolabeled assay relative to control; format: protein-complex assay
[11] = molecular target: CDK6/cyclin D1 (Homo sapiens) (UniProt P24385+Q00534); test: Inhibition of human CDK6/Cyclin D1 at 0.1 uM incubated for 15 mins prior to substrate addition measured after 90 mins by P33-radiolabeled assay relative to control; format: protein-complex assay
[12] = molecular target: CDK9/Cyclin K (Homo sapiens) (UniProt P50750+O75909); test: Inhibition of human CDK9/Cyclin K at 0.1 uM incubated for 15 mins prior to substrate addition measured after 90 mins by P33-radiolabeled assay relative to control; format: protein-complex assay
Outline: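 Kinome profiling (339-kinase panel) by a contract lab using a P33-radiolabel assay. Each kinase was tested at a single compound concentration of 0.1 μM, in duplicate, with ATP at 10 μM.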

[13] = molecular target: Mitogen-activated protein kinase 15 (Homo sapiens) (UniProt Q8TD08); test: Inhibition of human ERK7 at 0.1 uM incubated for 15 mins prior to substrate addition measured after 90 mins by P33-radiolabeled assay relative to control
[14] = molecular target: CDK1/Cyclin A (Homo sapiens) (UniProt P06493+P20248); test: Inhibition of human CDK1/Cyclin A at 0.1 uM incubated for 15 mins prior to substrate addition measured after 90 mins by P33-radiolabeled assay relative to control; format: protein-complex assay
[15] = molecular target: Serine/threonine-protein kinase TAO1 (Homo sapiens) (UniProt Q7L7X3); test: Inhibition of human TAO1 at 0.1 uM incubated for 15 mins prior to substrate addition measured after 90 mins by P33-radiolabeled assay relative to control
[16] = molecular target: CDK6/cyclin D3 (Homo sapiens) (UniProt P30281+Q00534); test: Inhibition of human CDK6/Cyclin D3 at 0.1 uM incubated for 15 mins prior to substrate addition measured after 90 mins by P33-radiolabeled assay relative to control; format: protein-complex assay
CDK9/Cyclin K = CDK9/Cyclin K (Homo sapiens, UniProt P50750); test: Inhibition of CDK9/Cyclin K (unknown origin)-mediated phosphorylation of peptide substrate incubated for 15 mins prior to substrate addition measured after 90 mins by P33-radiolabeled assay; format: protein-complex assay; outline: as §1
[17] = molecular target: Cyclin-dependent kinase 7/ cyclin H (Homo sapiens, UniProt P50613); test: Inhibition of CDK7/Cyclin H (unknown origin)-mediated phosphorylation of peptide substrate incubated for 15 mins prior to substrate addition measured after 90 mins by P33-radiolabeled assay; format: protein-complex assay
[18] = molecular target: Cyclin-dependent kinase 5/CDK5 activator 1 (Homo sapiens, UniProt Q00535); test: Inhibition of CDK5/P25 (unknown origin)-mediated phosphorylation of peptide substrate incubated for 15 mins prior to substrate addition measured after 90 mins by P33-radiolabeled assay; format: protein-complex assay
CDK3/Cyclin E = CDK3/Cyclin E (Homo sapiens, UniProt Q00526); test: Inhibition of CDK3/Cyclin E (unknown origin)-mediated phosphorylation of peptide substrate incubated for 15 mins prior to substrate addition measured after 90 mins by P33-radiolabeled assay; format: protein-complex assay
CDK2/Cyclin A1 = CDK2/Cyclin A1 (Homo sapiens, UniProt P24941); test: Inhibition of CDK2/Cyclin A1 (unknown origin)-mediated phosphorylation of peptide substrate incubated for 15 mins prior to substrate addition measured after 90 mins by P33-radiolabeled assay; format: protein-complex assay
CDK2/Cyclin A2 [19] = molecular target: T1, CDK2/Cyclin A2; test: Inhibition of CDK2/Cyclin A (unknown origin)-mediated phosphorylation of peptide substrate incubated for 15 mins prior to substrate addition measured after 90 mins by P33-radiolabeled assay; format: protein-complex assay

T2 sequence (Q00535 whole entry): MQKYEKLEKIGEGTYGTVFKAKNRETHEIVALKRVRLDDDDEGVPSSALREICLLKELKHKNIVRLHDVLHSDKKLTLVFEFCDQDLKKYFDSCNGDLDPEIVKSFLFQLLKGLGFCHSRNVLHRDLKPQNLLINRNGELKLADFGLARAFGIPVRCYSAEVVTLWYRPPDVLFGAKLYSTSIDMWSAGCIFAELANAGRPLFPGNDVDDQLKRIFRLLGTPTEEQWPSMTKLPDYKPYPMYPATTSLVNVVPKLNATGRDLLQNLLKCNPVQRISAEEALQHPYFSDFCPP
T2 sequence (Q15078 99-307 partner limits assumed): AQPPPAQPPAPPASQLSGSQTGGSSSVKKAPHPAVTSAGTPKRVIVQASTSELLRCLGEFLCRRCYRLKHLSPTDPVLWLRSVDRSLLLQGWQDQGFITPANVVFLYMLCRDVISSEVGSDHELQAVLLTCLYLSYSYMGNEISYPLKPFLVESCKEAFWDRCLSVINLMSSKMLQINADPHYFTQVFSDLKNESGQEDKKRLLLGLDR
Cyclin-dependent kinase 5/CDK5 activator 1, sequence (Q00535 whole entry): as the sequence (Q00535 whole entry) above
Cyclin-dependent kinase 5/CDK5 activator 1, sequence (Q15078 whole entry, further chain): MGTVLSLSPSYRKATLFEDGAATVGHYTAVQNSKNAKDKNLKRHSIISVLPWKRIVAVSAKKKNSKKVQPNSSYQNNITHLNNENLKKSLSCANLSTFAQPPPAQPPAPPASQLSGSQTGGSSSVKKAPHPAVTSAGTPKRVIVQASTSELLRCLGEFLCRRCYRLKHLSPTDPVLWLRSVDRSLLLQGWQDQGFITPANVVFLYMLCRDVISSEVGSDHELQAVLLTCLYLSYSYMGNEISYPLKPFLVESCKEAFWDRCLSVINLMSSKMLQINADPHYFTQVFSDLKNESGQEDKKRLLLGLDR
CDK3/Cyclin E, sequence (P24864 whole entry): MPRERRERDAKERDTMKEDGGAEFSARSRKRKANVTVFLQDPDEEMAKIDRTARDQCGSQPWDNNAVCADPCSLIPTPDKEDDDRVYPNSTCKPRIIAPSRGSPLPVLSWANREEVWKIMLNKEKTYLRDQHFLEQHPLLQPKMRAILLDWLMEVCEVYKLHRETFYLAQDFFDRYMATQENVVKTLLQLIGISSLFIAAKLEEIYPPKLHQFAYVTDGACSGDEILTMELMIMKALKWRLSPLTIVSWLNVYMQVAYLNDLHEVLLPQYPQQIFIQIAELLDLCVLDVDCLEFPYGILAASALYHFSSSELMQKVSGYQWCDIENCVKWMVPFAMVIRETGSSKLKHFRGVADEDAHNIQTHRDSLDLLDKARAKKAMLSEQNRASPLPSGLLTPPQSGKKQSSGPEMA
CDK3/Cyclin E, sequence (Q00526 whole entry): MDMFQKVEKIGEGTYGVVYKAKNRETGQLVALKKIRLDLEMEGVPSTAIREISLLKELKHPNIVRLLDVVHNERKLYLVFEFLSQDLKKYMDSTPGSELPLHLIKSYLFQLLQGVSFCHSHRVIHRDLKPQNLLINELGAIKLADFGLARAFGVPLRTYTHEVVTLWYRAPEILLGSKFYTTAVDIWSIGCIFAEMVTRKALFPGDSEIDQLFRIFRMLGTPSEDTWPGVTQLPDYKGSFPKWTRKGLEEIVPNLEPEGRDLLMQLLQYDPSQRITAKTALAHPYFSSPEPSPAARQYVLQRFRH
Mitogen-activated protein kinase 15 (Homo sapiens), sequence (Q8TD08 whole entry): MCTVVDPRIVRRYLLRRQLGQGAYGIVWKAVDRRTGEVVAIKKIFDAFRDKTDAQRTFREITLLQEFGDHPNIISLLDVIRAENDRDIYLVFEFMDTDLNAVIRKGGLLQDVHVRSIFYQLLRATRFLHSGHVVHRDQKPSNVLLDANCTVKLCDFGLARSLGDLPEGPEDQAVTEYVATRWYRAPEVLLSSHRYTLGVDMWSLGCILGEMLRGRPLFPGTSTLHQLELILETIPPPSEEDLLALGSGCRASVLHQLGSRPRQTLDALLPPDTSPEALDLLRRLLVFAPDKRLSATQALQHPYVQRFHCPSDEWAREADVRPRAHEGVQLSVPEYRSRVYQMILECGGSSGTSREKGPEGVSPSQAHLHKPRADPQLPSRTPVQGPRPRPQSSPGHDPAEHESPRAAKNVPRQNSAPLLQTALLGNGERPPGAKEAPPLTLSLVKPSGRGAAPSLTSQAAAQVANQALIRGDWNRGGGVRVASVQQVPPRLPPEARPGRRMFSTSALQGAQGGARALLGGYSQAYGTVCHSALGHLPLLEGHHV
Serine/threonine-protein kinase TAO1 (Homo sapiens), sequence (Q7L7X3 whole entry): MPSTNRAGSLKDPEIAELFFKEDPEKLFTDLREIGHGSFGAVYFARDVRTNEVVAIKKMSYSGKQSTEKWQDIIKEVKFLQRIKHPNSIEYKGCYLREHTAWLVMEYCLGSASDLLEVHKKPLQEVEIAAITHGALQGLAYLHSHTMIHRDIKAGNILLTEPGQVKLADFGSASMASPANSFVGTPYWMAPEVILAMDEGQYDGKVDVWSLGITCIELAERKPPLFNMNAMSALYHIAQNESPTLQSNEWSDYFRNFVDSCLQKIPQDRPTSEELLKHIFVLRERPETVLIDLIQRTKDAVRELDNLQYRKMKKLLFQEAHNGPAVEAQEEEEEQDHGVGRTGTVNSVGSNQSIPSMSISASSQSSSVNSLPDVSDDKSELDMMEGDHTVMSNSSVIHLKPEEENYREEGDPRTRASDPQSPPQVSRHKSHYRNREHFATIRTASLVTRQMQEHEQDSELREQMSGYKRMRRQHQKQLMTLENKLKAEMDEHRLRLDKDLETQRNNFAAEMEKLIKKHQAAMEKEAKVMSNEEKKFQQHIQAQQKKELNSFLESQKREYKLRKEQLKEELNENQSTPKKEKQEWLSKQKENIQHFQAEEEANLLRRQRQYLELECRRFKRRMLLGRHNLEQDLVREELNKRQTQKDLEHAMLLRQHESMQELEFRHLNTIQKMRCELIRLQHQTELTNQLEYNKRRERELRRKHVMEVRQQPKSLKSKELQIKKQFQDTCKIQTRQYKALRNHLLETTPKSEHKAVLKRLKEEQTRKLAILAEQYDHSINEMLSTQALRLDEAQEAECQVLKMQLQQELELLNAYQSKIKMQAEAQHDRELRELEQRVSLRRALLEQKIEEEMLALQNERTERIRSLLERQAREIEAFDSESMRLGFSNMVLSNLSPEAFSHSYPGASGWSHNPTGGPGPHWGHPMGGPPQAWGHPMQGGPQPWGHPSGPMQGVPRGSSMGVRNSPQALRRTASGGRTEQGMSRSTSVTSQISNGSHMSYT
CDK1/Cyclin E (Homo sapiens), sequence (P06493 whole entry, looked up): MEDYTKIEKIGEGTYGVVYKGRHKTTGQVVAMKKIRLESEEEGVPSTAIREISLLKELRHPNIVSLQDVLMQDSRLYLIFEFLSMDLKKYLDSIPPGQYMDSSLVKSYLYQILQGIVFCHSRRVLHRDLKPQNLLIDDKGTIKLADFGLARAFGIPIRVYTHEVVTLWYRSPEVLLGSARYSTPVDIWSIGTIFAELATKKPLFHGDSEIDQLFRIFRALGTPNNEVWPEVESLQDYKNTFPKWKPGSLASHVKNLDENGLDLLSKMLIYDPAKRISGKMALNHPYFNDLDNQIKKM
CDK1/Cyclin E (Homo sapiens), sequence (P24864 whole entry, looked up): as the sequence (P24864 whole entry) above
CDK1/Cyclin A (Homo sapiens), sequence (P06493 whole entry, looked up): as the sequence (P06493 whole entry, looked up) above
CDK1/Cyclin A (Homo sapiens), sequence (P20248 whole entry, looked up): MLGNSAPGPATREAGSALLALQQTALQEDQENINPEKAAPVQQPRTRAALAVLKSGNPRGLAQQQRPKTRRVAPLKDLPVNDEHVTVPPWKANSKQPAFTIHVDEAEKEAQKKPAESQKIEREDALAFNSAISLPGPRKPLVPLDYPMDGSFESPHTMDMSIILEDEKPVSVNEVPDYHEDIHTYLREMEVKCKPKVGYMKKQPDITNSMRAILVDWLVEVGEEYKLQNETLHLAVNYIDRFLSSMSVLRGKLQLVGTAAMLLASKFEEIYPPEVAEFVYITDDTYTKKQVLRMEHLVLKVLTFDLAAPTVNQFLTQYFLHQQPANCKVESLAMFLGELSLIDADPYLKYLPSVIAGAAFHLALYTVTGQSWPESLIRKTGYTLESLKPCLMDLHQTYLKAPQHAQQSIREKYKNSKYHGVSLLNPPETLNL

Nc1nc(Nc2ccc(S(N)(=O)=O)cc2)sc1C(=O)c1ccccc1[N+](=O)[O-]
IC50 (CDK2/Cyclin A2 [1]): 1.5 nM
inhibition [2]: Active
EC50 (A673): 410 nM
IC50 (BT-549): > 10000 nM
IC50 [3]: > 10000 nM
IC50 (SK-BR-3): 490 nM
IC50 [4]: 20000 nM
inhibition [5]: 90%
inhibition [6]: 90%
inhibition [7]: 90%
inhibition [8]: 90%
inhibition [9]: 80%
inhibition [10]: 80%
inhibition [11]: 80%
inhibition [12]: 80%
inhibition [13]: 70%
inhibition [14]: 70%
inhibition [15]: 60%
inhibition [16]: 85%
IC50 (CDK9/Cyclin K): 13 nM
IC50 [17]: > 1000 nM
IC50 [18]: 1.5 nM
IC50 (CDK3/Cyclin E): 38 nM
IC50 (CDK2/Cyclin A1): 1.8 nM
IC50 (CDK2/Cyclin A2 [19]): 1.1 nM
